Assay results as given in ChEMBL document CHEMBL3243948, “Vitamin B6 antagonists obtained by replacing or modifying the 2-methyl group” (J Med Chem, 1977).
Calls of active or inactive are those of the source. No cut-off for these calls is given here.

Tests used:
TA3 [1] = experiment: Growth inhibition of mouse TA3 cells in presence of 10^-7 M pyridoxal; type: functional
Procedure, shortened: (§1)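 Mouse mammary adenocarcinoma TA3 cells cultured in Eagle's medium with minimal pyridoxal (1 X 10^-7 M) to sustain growth. Compounds were scored for inhibition of growth.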

TA3 [2] = experiment: Growth inhibition of mouse TA3 cells at 1 X 10^-4 M in presence of 10^-7 M pyridoxal; type: functional, cell-based
Pyridoxal kinase = molecular target: T1, Pyridoxal kinase (Homo sapiens, UniProt O00764); experiment: Competitive inhibition of pyridoxal phosphokinase (unknown origin)
T1 sequence (O00764 whole entry): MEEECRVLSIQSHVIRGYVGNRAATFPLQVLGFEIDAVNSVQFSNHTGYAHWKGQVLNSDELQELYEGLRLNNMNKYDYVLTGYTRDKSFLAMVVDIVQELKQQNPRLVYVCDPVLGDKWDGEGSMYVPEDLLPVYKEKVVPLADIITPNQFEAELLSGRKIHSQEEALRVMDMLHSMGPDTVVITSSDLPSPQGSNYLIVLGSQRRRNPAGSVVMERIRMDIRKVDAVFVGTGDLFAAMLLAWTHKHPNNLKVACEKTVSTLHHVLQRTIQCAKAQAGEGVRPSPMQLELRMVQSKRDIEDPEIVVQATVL
Procedure, shortened: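 Inhibitor tested against pyridoxal phosphokinase-catalysed phosphorylation of pyridoxal (substrate). Ki derived from competitive kinetics.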

TA3 [3] = experiment: Growth inhibition of mouse TA3 cells in presence of 10^-7 M pyridoxal relative to control; type: functional; procedure, shortened: as §1
TA3 [4] = experiment: Growth inhibition of mouse TA3 cells in presence of 10^-5 M pyridoxal; type: functional
Procedure, shortened: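 TA3 mouse mammary adenocarcinoma cells grown in complete Eagle's medium, which holds a higher pyridoxal level than the minimal medium. Compounds were tested for growth inhibition.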

[5] = Mus musculus, TA3, read-out: ID50 (the source's name)

Structure (SMILES)	ID50 (TA3 [1])	growth inhibition (GI) (TA3 [2])	other results
Br.COC(=O)N(C)c1ncc(CO)c(CO)c1OCc1ccccc1	1.6 ×10⁻⁴ M		
COc1cncc2c1C(=O)OC2=O		inactive	
COc1c(C(=O)O)ncc(C(=O)O)c1C(=O)O		inactive	
C#Cc1ncc(CO)c(CO)c1O			Ki (Pyridoxal kinase): 105 µM
NC(=O)c1ncc(CO)c(CO)c1O	1 ×10⁻⁴ M		growth inhibition (GI) (TA3 [3]): 40%
COC(=O)c1cncc(OC)c1C(=O)OC		inactive	
CCOC(=O)c1cncc(OC)c1C(=O)OCC		inactive	
N/N=C/c1ncc(CO)c(CO)c1O	2.3 ×10⁻⁴ M		
COc1cncc(CO)c1CO		inactive	
OCc1cnc(/C=N/N=C/c2ncc(CO)c(CO)c2O)c(O)c1CO	1.6 ×10⁻⁵ M		ID50 (TA3 [4]): 1.1 ×10⁻⁵ M
O=Cc1ncc(CO)c(CO)c1O	1.7 ×10⁻⁴ M		
Cn1c(=O)oc2c(CO)c(CO)cnc21	>1 ×10⁻⁴ M		
OCc1cnc(Cl)c(O)c1CO	4.5 ×10⁻⁵ M		growth inhibition (GI) (TA3 [4]): inactive; Ki (Pyridoxal kinase): 24 µM
COc1c(C)ncc(CO)c1CO		inactive	
Cl.Nc1ncc(CO)c(CO)c1O	1.25 ×10⁻⁵ M		growth inhibition (GI) (TA3 [4]): inactive
NCc1ncc(CO)c(CO)c1O	1 ×10⁻⁵ M		growth inhibition (GI) (TA3 [3]): 25%
O=C(SCc1ncc(CO)c(CO)c1OCc1ccccc1)c1ccccc1	3 ×10⁻⁵ M		
CNc1ncc(CO)c(CO)c1O.Cl	1 ×10⁻⁴ M		growth inhibition (GI) (TA3 [3]): 15%
OCc1cnc(F)c(O)c1CO	>1 ×10⁻⁴ M		
COc1cncc(C(=O)O)c1C(=O)O		inactive	
O=C(O)c1ncc(CO)c(CO)c1O	>1 ×10⁻⁴ M		
C=Cc1ncc(CO)c(CO)c1O			IC50 (TA3 [1]; [5]): 9.4 µM; IC50 (TA3 [4]; [5]): 9.4 µM
CC1(C)OCc2cnc(CCl)c(OCc3ccccc3)c2CO1.Cl	12 ×10⁻⁵ M		
